Measured values of several laboratories.
Protocols differ between the studies behind these lines.

CN(C)C1CCCN(C(=O)/C=C/c2nn(CC3CCCC3)c3ncnc(N)c23)C1 (stereo not drawn)
EC50 (OE33; cell growth or viability; resazurin; 5 days): > 30 µM

CC(C)(C)c1cnc(CSc2cnc(NC(=O)C3CCN(CCCCCCCSc4cccc5c4C(=O)N(C4CCC(=O)NC4=O)C5=O)CC3)s2)o1 (stereo not drawn)
viability (HH; cell growth or viability; CCK-8; 50 nM): 96%

CC(=NNC(=O)c1ccccc1)c1ccc(Nc2nnc(-c3ccc(Cl)cc3)c3ccccc23)cc1
viability (HepG2; cell growth or viability; MTT; 0.625 µM; 24 h): 48.7%

CC(C)(C)c1cnc(CSc2cnc(NC(=O)C3CCN(C(=O)CCCSc4cccc5c4C(=O)N(C4CCC(=O)NC4=O)C5=O)CC3)s2)o1 (stereo not drawn)
viability (HH; cell growth or viability; CCK-8; 0.1 µM): 98%

Cc1sc2c(c1C)C(c1ccc(Cl)cc1)=N[C@@H](CC(=O)NCCCCCCCCNC(=O)COc1cccc3c1C(=O)N(C1CCC(=O)NC1=O)C3=O)c1nnc(C)n1-2 (stereo partly drawn)
IC50 (Ramos; cell growth or viability; ATP luminescence; 72 h): 0.012 µM

CCOC(=O)c1nn(-c2cccc(Cl)c2)/c(=N/N=C(\C)c2ccc(NC(=O)c3ccccc3)cc2)s1
viability (HepG2; cell growth or viability; MTT; 1.25 µM): 2.72%

CNc1ncc2c(/C=C/C(=O)N3CCC(OC)CC3)nn(Cc3ccccc3OC)c2n1
EC50 (OE33; cell growth or viability; resazurin; 5 days): 7.72 µM

C=CC(=O)NC1CCN(c2ncc3ncnc(Nc4ccc(Oc5ccc6c(c5)ncn6C)c(C)c4)c3n2)CC1
EC50 (DMS-273; cell growth or viability): 0.338 µM

CNc1ncc2c(/C=C/C(=O)N3CCC(OC)CC3)nn(Cc3ccccc3C)c2n1
EC50 (OE33; cell growth or viability; resazurin; 5 days): 7.84 µM

CC(C)(C)c1cnc(CSc2cnc(NC(=O)C3CCN(CCCCCCCCSc4cccc5c4CN(C4CCC(=O)NC4=O)C5=O)CC3)s2)o1 (stereo not drawn)
viability (HH; cell growth or viability; CCK-8; 0.5 µM): 0%

O=C(Nc1ccc(Oc2nnc(-c3ccc(Cl)cc3)c3ccccc23)cc1)c1cccc([N+](=O)[O-])c1
cell death (HepG2; cell growth or viability; MTT; 2.5 µM): 96.4%

CC(C)(C)c1cnc(CSc2cnc(NC(=O)C3CCN(CCCCSc4cccc5c4C(=O)N(C4CCC(=O)NC4=O)C5=O)CC3)s2)o1 (stereo not drawn)
viability (HH; cell growth or viability; CCK-8; 1 nM): 100%

CC(=O)c1nn(-c2ccc(C)cc2)/c(=N/N=C(\C)c2ccc(NC(=O)c3ccccc3)cc2)s1
viability (HepG2; cell growth or viability; MTT; 1.25 µM): 5.9%

CC(C)(C)c1cnc(CSc2cnc(NC(=O)C3CCN(C(=O)COCCOCCSc4cccc5c4C(=O)N(C4CCC(=O)NC4=O)C5=O)CC3)s2)o1 (stereo not drawn)
viability (HH; cell growth or viability; CCK-8; 0.25 µM): 92.9%

CC(=NNC(=O)c1ccncc1)c1ccc(Nc2nnc(-c3ccc(Cl)cc3)c3ccccc23)cc1
cell death (HepG2; cell growth or viability; MTT; 0.156 µM): 17.1%

CC(=O)c1nn(-c2ccccc2Cl)/c(=N/N=C(\C)c2ccc(NC(=O)c3ccccc3)cc2)s1
viability (HepG2; cell growth or viability; MTT; 5 µM): 6.09%

CC(=NNC(=O)c1cccnc1)c1ccc(Nc2nnc(-c3ccc(Cl)cc3)c3ccccc23)cc1
cell death (HepG2; cell growth or viability; MTT; 10 µM): 96.8%

O=C(Nc1ccccc1)Nc1cccc(Br)c1
IC50 (LAD2; degranulation): 22.1 µM

CN(C)C1CCN(C(=O)/C=C/c2nn(CC3CCCC3)c3ncnc(N)c23)CC1
EC50 (OE33; cell growth or viability; resazurin; 5 days): > 30 µM

O=C(Nc1ccccc1)Nc1ccc(Oc2nnc(-c3ccc(Cl)cc3)c3ccccc23)cc1
cell death (HepG2; cell growth or viability; MTT; 0.625 µM): 94.7%

CC(C)(C)c1cnc(CSc2cnc(NC(=O)C3CCN(CCCCCSc4cccc5c4CN(C4CCC(=O)NC4=O)C5=O)CC3)s2)o1 (stereo not drawn)
viability (HH; cell growth or viability; CCK-8; 0.25 µM): 0%

CC(=NNC(=S)Nc1ccccc1)c1ccc(Nc2nnc(-c3ccc(Cl)cc3)c3ccccc23)cc1
cell death (HepG2; cell growth or viability; MTT; 10 µM): 95.7%

COC1CCN(C(=O)/C=C/c2nn(CC3CCCC3)c3ncnc(N)c23)CC1
EC50 (OE33; cell growth or viability; resazurin; 5 days): > 30 µM

CC(=NNC(=O)c1ccccc1Br)c1ccc(Nc2nnc(-c3ccc(Cl)cc3)c3ccccc23)cc1
cell death (HepG2; cell growth or viability; MTT; 0.312 µM): 14.6%

CNc1ncc2c(/C=C/C(=O)N3CCC(OC)CC3)nn(Cc3cccc(OC)c3)c2n1
EC50 (OE33; cell growth or viability; resazurin; 5 days): 2.89 µM

O=C(Nc1ccc(C(F)(F)F)cc1)Nc1cccc(Br)c1
IC50 (LAD2; degranulation): 1.24 µM

Nc1ncnc2c1c(/C=C/C(=O)N1CCCC1)nn2CC1CCCC1
EC50 (OE33; cell growth or viability; resazurin; 5 days): > 30 µM

O=C(C=Cc1ccccc1)Nc1ccc(Oc2nnc(-c3ccc(Cl)cc3)c3ccccc23)cc1
cell death (HepG2; cell growth or viability; MTT; 2.5 µM): 87.9%

CNc1ncc2c(/C=C/C(=O)N3CCC(OC)CC3)nn(Cc3ccccc3C(F)(F)F)c2n1
EC50 (OE33; cell growth or viability; resazurin; 5 days): 11.4 µM

CCOC(=O)c1nn(-c2cccc(Cl)c2)/c(=N/N=C(\C)c2ccc(NC(=O)c3ccc(Cl)cc3)cc2)s1
viability (HepG2; cell growth or viability; MTT; 5 µM): 2.59%
